pIC50: −log10 of the molar value.
What was measured:
[1] = target: T1, Epidermal growth factor receptor (Homo sapiens, UniProt P00533); experiment: Inhibitory potency against protein tyrosine kinase activity associated with EGFR was evaluated using ER 22 cell membrane
Protein kinase C (PKC) = experiment: Inhibition of rat PKC(protein kinase-C); format: protein assay
Summary of the method: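 PKC partially purified from rat brain by DEAE-cellulose chromatography and assayed in vitro with a commercial PKC assay kit; inhibitors tested for inhibition of the kinase activity.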

[2] = Inhibition of PKA(protein kinase-A)
[3] = target: T1, Epidermal growth factor receptor; experiment: Inhibition of EGFR(epidermal growth factor receptor) autophosphorylation in ER22 cell membranes
[4] = target: T1, Epidermal growth factor receptor; settings: ER 22; 10 uM
[5] = target: T1, Epidermal growth factor receptor; settings: ER 22; 10 uM; remark: listed apart in the source
[6] = target: T1, Epidermal growth factor receptor; settings: 5 uM
[7] = target: T1, Epidermal growth factor receptor; settings: ER 22; 10 uM; remark: listed apart in the source
[8] = target: T1, Epidermal growth factor receptor; settings: ER 22; 10 uM; remark: listed apart in the source
[9] = target: T1, Epidermal growth factor receptor; settings: 20 uM
[10] = target: T1, Epidermal growth factor receptor; settings: ER 22; 100 uM

T1 sequence (P00533 whole entry): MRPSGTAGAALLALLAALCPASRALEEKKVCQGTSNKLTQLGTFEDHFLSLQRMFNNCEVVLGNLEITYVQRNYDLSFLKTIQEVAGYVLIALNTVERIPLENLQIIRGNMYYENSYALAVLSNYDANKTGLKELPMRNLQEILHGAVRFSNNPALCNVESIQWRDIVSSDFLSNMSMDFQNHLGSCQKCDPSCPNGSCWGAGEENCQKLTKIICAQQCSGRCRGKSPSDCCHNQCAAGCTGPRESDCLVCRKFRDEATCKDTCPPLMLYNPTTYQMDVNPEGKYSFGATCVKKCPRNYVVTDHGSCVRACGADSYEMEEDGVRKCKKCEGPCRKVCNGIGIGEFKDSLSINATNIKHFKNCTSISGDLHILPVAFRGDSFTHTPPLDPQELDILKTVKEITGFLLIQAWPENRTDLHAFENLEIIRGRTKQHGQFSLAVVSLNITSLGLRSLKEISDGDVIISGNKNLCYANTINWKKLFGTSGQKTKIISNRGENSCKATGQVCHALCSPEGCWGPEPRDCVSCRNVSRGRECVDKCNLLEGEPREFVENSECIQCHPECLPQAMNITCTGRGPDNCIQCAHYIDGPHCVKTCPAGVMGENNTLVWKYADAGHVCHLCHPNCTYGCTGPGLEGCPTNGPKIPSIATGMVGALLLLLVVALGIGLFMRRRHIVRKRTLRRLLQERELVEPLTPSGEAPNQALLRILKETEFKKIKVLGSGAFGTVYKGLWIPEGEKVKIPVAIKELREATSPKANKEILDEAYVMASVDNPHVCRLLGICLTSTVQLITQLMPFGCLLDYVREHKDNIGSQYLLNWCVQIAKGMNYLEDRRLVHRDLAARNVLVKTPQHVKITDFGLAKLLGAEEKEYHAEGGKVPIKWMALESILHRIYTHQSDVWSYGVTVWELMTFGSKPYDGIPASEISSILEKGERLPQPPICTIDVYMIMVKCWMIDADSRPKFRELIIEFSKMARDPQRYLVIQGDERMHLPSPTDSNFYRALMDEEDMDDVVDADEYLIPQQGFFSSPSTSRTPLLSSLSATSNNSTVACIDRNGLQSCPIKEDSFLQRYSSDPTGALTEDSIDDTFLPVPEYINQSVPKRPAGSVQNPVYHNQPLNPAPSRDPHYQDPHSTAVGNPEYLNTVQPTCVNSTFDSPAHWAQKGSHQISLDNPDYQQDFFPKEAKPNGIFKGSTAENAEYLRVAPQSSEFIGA

Row | SMILES | pIC50 [1] | other results
1 | Cc1cc(C)cc(COC(=O)c2cc(NCc3cc(O)ccc3O)ccc2O)c1 | 5.52 | –
2 | CC(C)(C)ONC(=O)Cc1cc(NCc2cc(O)ccc2O)ccc1O | 5.30 | –
3 | CONC(=O)c1cc(/N=C/c2cc(O)ccc2O)ccc1O | 4.57 | –
4 | CCOC(=O)c1cc(/N=C/c2cc(O)ccc2O)ccc1O | 4.30 | –
5 | O=C(Cc1cc(NCc2cc(O)ccc2O)ccc1O)NOCc1ccccc1 | 6.00 | –
6 | CC(COC(=O)c1cc(/N=C/c2cc(O)ccc2O)ccc1O)CC(C)(C)C (centres undefined) | < 5.00 | –
7 | O=C(O)Cc1cc(NCc2cc(O)ccc2O)ccc1O | 5.22 | –
8 | CC(C)c1ccc(COC(=O)c2cc(NCc3cc(O)ccc3O)ccc2O)cc1 | 6.00 | –
9 | O=C(O)c1cc(/N=C/c2cc(O)ccc2O)ccc1O | 5.30 | –
10 | O=C(Oc1ccc(-c2ccccc2)cc1)c1cc(NCc2cc(O)ccc2O)ccc1O | 5.30 | –
11 | CC(C)CCCC(C)CCOC(=O)c1cc(/N=C/c2cc(O)ccc2O)ccc1O (centres undefined) | – | inhibition [4]: 20%
12 | CC(C)CCCC(C)CCOC(=O)c1cc(NCc2cc(O)ccc2O)ccc1O (centres undefined) | 5.15 | pIC50 [2]: 5.00; pIC50 [3]: 4.60
13 | CC(C)(C)OC(=O)c1cc(NCc2cc(O)ccc2O)ccc1O | 6.00 | –
14 | CC(CCOC(=O)c1cc(NCc2cc(O)ccc2O)ccc1O)CC(C)(C)C (centres undefined) | < 6.00 | –
15 | CC(C)(C)CCOC(=O)c1cc(/N=C/c2cc(O)ccc2O)ccc1O | – | inhibition [5]: 10%
16 | O=C(NOCc1ccccc1)c1cc(/N=C/c2cc(O)ccc2O)ccc1O | – | inhibition [6]: 43%; inhibition [7]: 8%
17 | O=C(OCCC12C[C@H]3C[C@@H](C1)C[C@@H](C2)C3)c1cc(NCc2cc(O)ccc2O)ccc1O | < 5.30 | –
18 | CC(CCOC(=O)c1cc(/N=C/c2cc(O)ccc2O)ccc1O)CC(C)(C)C (centres undefined) | – | inhibition [8]: 20%

Row | SMILES | pIC50 [1] | other results
19 | CCOP(=O)(Cc1cc(NCc2cc(O)ccc2O)ccc1O)OCC | 5.40 | –
20 | CC(C)(C)OC(=O)c1cc(/N=C/c2cc(O)ccc2O)ccc1O | – | inhibition [8]: 15%
21 | COC(=O)Cc1cc(NCc2cc(O)ccc2O)ccc1O | 5.52 | –
22 | CCOC(=O)Cc1cc(/N=C/c2cc(O)ccc2O)ccc1O | 4.00 | –
23 | O=C(Cc1cc(/N=C/c2cc(O)ccc2O)ccc1O)NOCc1ccccc1 | 4.30 | –
24 | COC(=O)Cc1cc(/N=C/c2cc(O)ccc2O)ccc1O | 4.00 | –
25 | O=C(O)c1cc(NCc2cc(O)ccc2O)ccc1O [LAVENDUSTIN C] | – | IC50 (Protein kinase C (PKC)): > 100 µM; pIC50 [2]: < 4.00
26 | CCOC(=O)Cc1cc(NCc2cc(O)ccc2O)ccc1O | 5.15 | –
27 | O=C(O)Cc1cc(/N=C/c2cc(O)ccc2O)ccc1O | 4.46 | –
28 | COC(=O)c1cc(/N=C/c2cc(O)ccc2O)ccc1O | – | inhibition [10]: 56%
29 | CC(COC(=O)c1cc(NCc2cc(O)ccc2O)ccc1O)CC(C)(C)C (centres undefined) | ~5.40 | IC50 (Protein kinase C (PKC)): 300 µM; pIC50 [2]: 5.00; pIC50 [3]: 5.10
30 | O=P(O)(O)Cc1cc(NCc2cc(O)ccc2O)ccc1O | 5.52 | –
31 | CCOP(=O)(Cc1cc(/N=C/c2cc(O)ccc2O)ccc1O)OCC | < 4.00 | –
32 | CC(C)(C)ONC(=O)Cc1cc(/N=C/c2cc(O)ccc2O)ccc1O | 4.51 | –
33 | O=C(OC/C=C/c1ccccc1)c1cc(NCc2cc(O)ccc2O)ccc1O | 5.89 | –
34 | O=C(OCC1CCCCC1)c1cc(NCc2cc(O)ccc2O)ccc1O | 5.92 | –
35 | CC(C)(C)ONC(=O)c1cc(/N=C/c2cc(O)ccc2O)ccc1O | – | inhibition [8]: 20%
36 | CCCCCCCCCCCCCCCCOC(=O)c1cc(NCc2cc(O)ccc2O)ccc1O | < 5.30 | –

Now from value to molecule, other results behind:

Row | pIC50 [1] | SMILES | other results
37 | 6.15 | CC(C)(C)CCOC(=O)c1cc(NCc2cc(O)ccc2O)ccc1O | –
38 | 7.15 | O=C(Oc1ccccc1)c1cc(NCc2cc(O)ccc2O)ccc1O | –
39 | 6.40 | CC(CCOC(=O)c1cc(NCc2cc(O)ccc2O)ccc1O)c1ccccc1 (centres undefined) | –
40 | 7.10 | O=C(OCc1ccccc1)c1cc(NCc2cc(O)ccc2O)ccc1O | –
41 | 7.52 | O=C(OCCCc1ccccc1)c1cc(NCc2cc(O)ccc2O)ccc1O | IC50 (Protein kinase C (PKC)): > 20 µM; pIC50 [2]: 4.96; pIC50 [3]: 6.15
42 | 6.40 | O=C(OCCCCc1ccccc1)c1cc(NCc2cc(O)ccc2O)ccc1O | –
43 | 6.40 | O=C(NO)c1cc(NCc2cc(O)ccc2O)ccc1O | –
44 | 6.22 | COC(=O)c1cc(NCc2cc(O)ccc2O)ccc1O | IC50 (Protein kinase C (PKC)): 400 µM; pIC50 [2]: 3.82; pIC50 [3]: 6.00
45 | 6.52 | CONC(=O)c1cc(NCc2cc(O)ccc2O)ccc1O | –
46 | 6.40 | CCOC(=O)c1cc(NCc2cc(O)ccc2O)ccc1O | –
47 | 6.96 | O=C(Oc1cccc2ccccc12)c1cc(NCc2cc(O)ccc2O)ccc1O | –
48 | 7.05 | O=C(Oc1cccc(O)c1)c1cc(NCc2cc(O)ccc2O)ccc1O | –
49 | 6.44 | CC(COC(=O)c1cc(NCc2cc(O)ccc2O)ccc1O)Cc1ccccc1 (centres undefined) | –
50 | 7.00 | CC(C)(C)ONC(=O)c1cc(NCc2cc(O)ccc2O)ccc1O | inhibition [9]: 35%
51 | 7.30 | O=C(NOCc1ccccc1)c1cc(NCc2cc(O)ccc2O)ccc1O | –
52 | 6.89 | O=C(OCCc1ccccc1)c1cc(NCc2cc(O)ccc2O)ccc1O | pIC50 [2]: 5.40; pIC50 [3]: 6.70
53 | 7.05 | O=C(Oc1ccc2ccccc2c1)c1cc(NCc2cc(O)ccc2O)ccc1O | –
